“And” between values parts separate entries of the source, which are not always exact repeats. Identical values can stand only once.
Test system: HEK-293T
Experiment: Multiplex assay against HEK293T;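 as to Population Tubulin-Different-Phenotype (%): share of the cells with healthy nuclei that show this phenotype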
Assay type: toxicity, cell-based
Settings: human
Summary of the method: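 Per cents of healthy-nucleus cells form the tubulin, mitochondrial-mass and membrane-permeability phenotype values. Live cells were stained at seeding with Hoechst33342, BioTracker Green Microtubule Cytoskeleton Dye, MitoTracker Red and Annexin V Alexa Fluor 680. After compound addition they were imaged on a CQ1 microscope at 37°C and 5% CO2, and CellPathfinder machine-learning gating split them into Hoechst high-intensity objects or normal cells, normal cells into healthy, pyknosed or fragmented nuclei, and pyknosed cells into mitotic or apoptotic.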

[1] = 12 h, 1 µM, compound concentration 1 uM, replicate 1
[2] = 12 h, 1 µM, compound concentration 1 uM, replicate 2
[3] = 12 h, 10 µM, compound concentration 10 uM, replicate 1
[4] = 12 h, 10 µM, compound concentration 10 uM, replicate 2
[5] = 24 h, 1 µM, compound concentration 1 uM, replicate 1
[6] = 24 h, 1 µM, compound concentration 1 uM, replicate 2
[7] = 24 h, 10 µM, compound concentration 10 uM, replicate 1
[8] = 24 h, 10 µM, compound concentration 10 uM, replicate 2
[9] = 48 h, 1 µM, compound concentration 1 uM, replicate 1
[10] = 48 h, 1 µM, compound concentration 1 uM, replicate 2
[11] = 48 h, 10 µM, compound concentration 10 uM, replicate 1
[12] = 48 h, 10 µM, compound concentration 10 uM, replicate 2

CS(=O)(=O)N1CCCC(NC(=O)[C@H](CCC2CCCCC2)NC(=O)c2ccc(CNC(=O)c3cnc4ccccn34)cc2)C1 (some centres undefined) [SR-302]
Population Apoptotic (%) [1]: 40% [middle of 4 runs] | Population Fragmented Nuclei (%) [1]: 13% [middle of 4 runs] | Population Hoechst High Intensity Objects (%) [1]: 14% [middle of 4 runs] | Population Membrane Permeable-Phenotype (%) [1]: 3% and 2% | Population Mitotic Cells (%) [1]: 65% [middle of 4 runs] | Population Normal (%) [1]: 86% and 85% and 81% | Total Cell Count [1]: 519 [middle of 4 runs] | Population Apoptotic (%) [2]: 17% [middle of 4 runs] | Population Fragmented Nuclei (%) [2]: 8% and 5% | Population Healthy Nuclei (%) [2]: 48% [middle of 4 runs] | Population Hoechst High Intensity Objects (%) [2]: 6% and 3% and 2% | Population Mitotic Cells (%) [2]: 88% [middle of 4 runs] | Population Normal (%) [2]: 93% and 96% and 97% | Population Apoptotic (%) [3]: 65% [middle of 4 runs] | Population Fragmented Nuclei (%) [3]: 13% and 12% and 16% | Population Hoechst High Intensity Objects (%) [3]: 16% [middle of 4 runs] | Population Membrane Permeable-Phenotype (%) [3]: 7% and 4% and 3% | Population Mitotic Cells (%) [3]: 35% [middle of 4 runs] | Population Normal (%) [3]: 85% and 83% and 77% and 86% | Total Cell Count [3]: 331 [middle of 4 runs] | Population Healthy Nuclei (%) [4]: 30% and 36% and 87% | Population Membrane Permeable-Phenotype (%) [4]: 12% and 8% | Population Mitotic Cells (%) [4]: 52% [middle of 4 runs] | Population Normal (%) [4]: 95% and 90% and 94% and 97% | Population Tubulin-Different-Phenotype (%) [4]: 93% [middle of 4 runs] | Population Apoptotic (%) [5]: 52% [middle of 4 runs] | Population Fragmented Nuclei (%) [5]: 13% [middle of 4 runs] | Population Hoechst High Intensity Objects (%) [5]: 15% and 14% and 24% | Population Membrane Permeable-Phenotype (%) [5]: 4% and 3% and 2% | Population Mitotic Cells (%) [5]: 64% [middle of 4 runs] | Population Normal (%) [5]: 84% and 85% and 75% | Population Healthy Nuclei (%) [6]: 65% [middle of 4 runs] | Population Membrane Permeable-Phenotype (%) [6]: 11% and 7% and 5% | Population Mitotic Cells (%) [6]: 76% and 75% and 93% | Population Normal (%) [6]: 95% and 97% and 96% and 98% | Population Apoptotic (%) [7]: 63% and 66% and 26% | Population Fragmented Nuclei (%) [7]: 18% [middle of 4 runs] | Population Hoechst High Intensity Objects (%) [7]: 17% [middle of 4 runs] | Population Mitotic Cells (%) [7]: 36% and 33% and 73% | Population Normal (%) [7]: 82% and 84% and 81% and 89% | Total Cell Count [7]: 335 [middle of 4 runs] | Population Fragmented Nuclei (%) [8]: 3% and 6% | Population Healthy Nuclei (%) [8]: 44% and 77% and 50% | Population Membrane Permeable-Phenotype (%) [8]: 13% and 6% and 5% | Population Mitotic Cells (%) [8]: 94% and 46% and 37% | Population Normal (%) [8]: 98% and 97% and 91% and 95% | Population Tubulin-Different-Phenotype (%) [8]: 56% and 88% and 94% | Population Apoptotic (%) [9]: 46% and 31% and 58% | Population Fragmented Nuclei (%) [9]: 25% and 16% and 23% | Population Healthy Nuclei (%) [9]: 24% and 43% and 23% | Population Hoechst High Intensity Objects (%) [9]: 11% and 24% | Population Membrane Permeable-Phenotype (%) [9]: 1% and 0% | Population Mitochondria Different-Phenotype (%) [9]: 42% and 44% and 58% | Population Mitotic Cells (%) [9]: 53% and 68% and 41% | Population Normal (%) [9]: 88% and 76% | Population Pyknosed Nuclei (%) [9]: 49% and 40% and 53% | Population Tubulin-Different-Phenotype (%) [9]: 18% and 29% and 41% | Total Cell Count [9]: 293 and 638 and 325 | Population Apoptotic (%) [10]: 30% and 16% and 25% | Population Fragmented Nuclei (%) [10]: 5% and 6% and 7% | Population Healthy Nuclei (%) [10]: 81% and 84% and 82% | Population Hoechst High Intensity Objects (%) [10]: 5% and 4% | Population Membrane Permeable-Phenotype (%) [10]: 3% | Population Mitochondria Different-Phenotype (%) [10]: 9% and 8% and 10% | Population Mitotic Cells (%) [10]: 69% and 83% and 74% | Population Normal (%) [10]: 94% and 95% | Population Pyknosed Nuclei (%) [10]: 12% and 9% and 10% | Population Tubulin-Different-Phenotype (%) [10]: 16% and 27% | Total Cell Count [10]: 344 and 689 and 583 | Population Apoptotic (%) [11]: 64% and 65% and 62% | Population Fragmented Nuclei (%) [11]: 23% and 21% and 33% | Population Healthy Nuclei (%) [11]: 18% and 20% and 19% | Population Hoechst High Intensity Objects (%) [11]: 22% and 18% | Population Membrane Permeable-Phenotype (%) [11]: 3% and 0% | Population Mitochondria Different-Phenotype (%) [11]: 90% and 100% and 97% | Population Mitotic Cells (%) [11]: 35% and 34% and 37% | Population Normal (%) [11]: 77% and 81% | Population Pyknosed Nuclei (%) [11]: 58% and 57% and 47% | Population Tubulin-Different-Phenotype (%) [11]: 96% and 95% | Total Cell Count [11]: 360 and 347 and 256 | Population Apoptotic (%) [12]: 61% and 73% and 52% | Population Fragmented Nuclei (%) [12]: 4% and 5% and 8% | Population Healthy Nuclei (%) [12]: 69% and 75% and 71% | Population Membrane Permeable-Phenotype (%) [12]: 1% | Population Mitochondria Different-Phenotype (%) [12]: 89% and 83% | Population Mitotic Cells (%) [12]: 38% and 26% and 47% | Population Normal (%) [12]: 97% and 95% and 92% | Population Pyknosed Nuclei (%) [12]: 26% and 19% | Total Cell Count [12]: 310 and 372 and 210

From ChEMBL document CHEMBL4689842, “EUbOPEN Chemogenomics Library wave 1” (2021)
